In PubChem BioAssay AID463201 (Sanford-Burnham Center for Chemical Genomics, 2010):
The source made the active and inactive calls.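 The calls were made as follows: active = activation above 50% at 10 µM in both replicate datasets; inactive = the rest.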

Biological target: Vasopressin V2 receptor (Homo sapiens) (UniProt P30518)
Assay: agonism at AVPR2 via arrestin translocation – imaging, beta-arrestin-GFP, U2OS, agonist mode, selectivity assay for GPR35 antagonist project, SAR follow-up (AID 463201)
Settings: U2OS V2R beta-arrestin-GFP translocation imaging, 40 min; at 10 µM; hits give high values
In short: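 Material: U2OS cells stably expressing human vasopressin receptor and beta-arrestin2-GFP / Medium: serum-free culture medium during compound exposure / Schedule: compound exposure 40 min at 37 °C, then fixation / Signal: imaging of arrestin-GFP aggregates in fixed cells / Control set: arginine vasopressin at 0.01 µIU/mL (low) and 10 mIU/mL (high)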

Vasopressin V2 receptor (Homo sapiens), sequence (P30518 whole entry, looked up): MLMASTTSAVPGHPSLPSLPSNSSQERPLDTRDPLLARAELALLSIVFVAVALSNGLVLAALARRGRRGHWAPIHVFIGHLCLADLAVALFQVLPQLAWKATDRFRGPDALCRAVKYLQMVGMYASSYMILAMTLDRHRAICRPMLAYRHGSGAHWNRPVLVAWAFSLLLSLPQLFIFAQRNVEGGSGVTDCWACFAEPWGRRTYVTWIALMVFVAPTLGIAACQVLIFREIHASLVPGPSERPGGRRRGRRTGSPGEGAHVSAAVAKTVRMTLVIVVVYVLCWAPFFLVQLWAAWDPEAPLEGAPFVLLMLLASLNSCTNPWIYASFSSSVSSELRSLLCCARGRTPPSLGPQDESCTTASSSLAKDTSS

## O=C(CCCN1C(=O)/C(=C/c2ccc3c(c2)OCO3)SC1=S)Nc1ccc(C(=O)O)cc1
  activation: -0.34% (inactive)

## Cc1c(C(=O)Nc2ccc3c(c2)OCCO3)sc2ncnc(N3CCC(C)CC3)c12
  activation: -0.03% (inactive)

## O=C(CCCN1C(=O)S/C(=C/c2ccccc2)C1=S)Nc1ccc(C(=O)O)cc1
  activation: -0.21% (inactive)

## O=C(CCCN1C(=O)/C(=C/c2ccc3c(c2)OCO3)SC1=S)Nc1cccc(C(=O)O)c1
  activation: -0.29% (inactive)

## Cc1ccccc1N1CCN(c2ncnc3c2cnn3Cc2ccc(Cl)cc2)CC1
  activation: -0.16% (inactive)

## O=C(Nc1ccc2nc(SCc3ccccc3)sc2c1)c1ccccc1C(=O)N1CCOCC1
  activation: -0.18% (inactive)

## CC(C)c1ccc(NC(=O)CSc2nc3ccsc3c(=O)n2Cc2ccc(C(=O)O)cc2)cc1
  activation: 0.05% (inactive)

## COc1ccc(/C=C2/SC(=S)N(CCCC(=O)Nc3ccc(O)cc3)C2=O)cc1
  activation: -0.32% (inactive)

## CCOC(=O)c1ccc(NC(=O)CCCN2C(=O)/C(=C/c3ccc(C)cc3)SC2=S)cc1
  activation: 0.05% (inactive)

## O=C(Nc1ccc2nc(SCc3ccc(Cl)cc3)sc2c1)c1ccccc1C(=O)N1CCOCC1
  activation: 0.71% (inactive)

## Cc1ccc(/C=C2\SC(=S)N(CCCC(=O)Nc3cccc(C(=O)O)c3)C2=O)cc1
  activation: -0.08% (inactive)

## O=C(CCCN1C(=O)S/C(=C\C=C\c2ccccc2)C1=O)Nc1ccc(C(=O)O)cc1
  activation: 0.11% (inactive)

## COc1ccc(/C=C2\SC(=S)N(CCCC(=O)Nc3ccc(O)cc3)C2=O)cc1
  activation: -0.03% (inactive)

## CCc1ccc(/C=C2\SC(=S)N(CCCC(=O)Nc3ccc(C(=O)O)cc3)C2=O)cc1
  activation: -0.5% (inactive)

## CC(C)(C)c1ccc(OCCC(=O)NCCc2ccc(S(N)(=O)=O)cc2)cc1
  activation: -0.05% (inactive)

## CC(/C=C1\SC(=S)N(CCCC(=O)Nc2ccc(C(=O)O)cc2)C1=O)=C\c1ccccc1
  activation: -0.11% (inactive)

## O=C(CCCN1C(=O)/C(=C\c2ccccc2)SC1=S)Nc1ccc(C(=O)O)cc1
  activation: 0.29% (inactive)

## O=C(CCCN1C(=O)/C(=C/c2ccccc2)SC1=S)Nc1ccc(C(=O)O)c(O)c1
  activation: 1.45% (inactive)

## COc1cccc(/C=C2\SC(=S)N(CCCC(=O)Nc3ccc(C(=O)O)cc3)C2=O)c1
  activation: -0.18% (inactive)

## COc1ccc(/C=C2\SC(=S)N(CCCC(=O)Nc3ccc(C(=O)O)c(O)c3)C2=O)cc1OC
  activation: -0.24% (inactive)

## Cc1nc(N2CCC(C)CC2)c2c(C)c(C(=O)Nc3ccc4c(c3)OCCO4)sc2n1
  activation: -0.13% (inactive)

## O=C(CCCN1C(=O)/C(=C\c2ccccc2)SC1=S)Nc1cccc(C(=O)O)c1
  activation: 0.66% (inactive)

## CC(/C=C1\SC(=S)N(CCCC(=O)Nc2ccc(C(=O)O)c(O)c2)C1=O)=C\c1ccccc1
  activation: 0.21% (inactive)

## O=C(CCCN1C(=O)S/C(=C/C=C/c2ccccc2)C1=O)Nc1ccc(C(=O)O)cc1
  activation: -0.18% (inactive)

## Clc1ccc(Cn2ncc3c(N4CCN(c5ccccc5)CC4)ncnc32)cc1
  activation: -0.08% (inactive)

## COc1ccc(/C=C2\SC(=S)N(CCCC(=O)Nc3cccc(C(=O)O)c3)C2=O)cc1OC
  activation: -0.11% (inactive)

## Cc1ccc(Cn2ncc3c(N4CCN(c5ccccc5C)CC4)ncnc32)cc1
  activation: -0.08% (inactive)

## Cc1ccc(/C=C2\SC(=S)N(CCCC(=O)Nc3ccc(O)cc3)C2=O)cc1
  activation: -0.18% (inactive)

## CCOc1ccc(NC(=O)CSc2nc3ccsc3c(=O)n2Cc2ccc(C(=O)O)cc2)cc1
  activation: 0.24% (inactive)

## O=C(CCCN1C(=O)/C(=C/c2ccc3c(c2)OCO3)SC1=S)Nc1ccc(C(=O)O)c(O)c1
  activation: 0.21% (inactive)
